The text below walks through data of ChEMBL document CHEMBL1828503, “Design, synthesis and docking studies of quinoline-oxazolidinone hybrid molecules and their antitubercular properties” (2011).

Converted amounts (≈) assume the structure as drawn.

What all share (format): functional
The test system of test [1] is Pseudomonas aeruginosa. The test is described as follows: Antimicrobial activity against Pseudomonas aeruginosa ATCC 27853 after 18 to 48 hrs by serial dilution method.
For test [2], the system named is Escherichia coli. The test is described as follows: Antimicrobial activity against Escherichia coli ATCC 25922 after 18 to 48 hrs by serial dilution method.
Test [3] concerns Mycobacterium tuberculosis. The test can be described thus: Antimicrobial activity against Mycobacterium tuberculosis H37Rv ATCC 27294 assessed as growth inhibition after 7 days by resazurin assay. A general note: Resazurin is reduced to fluorescent resorufin, in cell work by metabolically active cells.
In test [4] the test system is Klebsiella pneumoniae. The test can be described thus: Antimicrobial activity against Klebsiella pneumoniae clinical isolate after 18 to 48 hrs by serial dilution method.
For test [5], the system named is Mycobacterium tuberculosis. The test can be described thus: Antimicrobial activity against Mycobacterium tuberculosis H37Rv ATCC 27294 after 7 days by resazurin assay. The conditions noted are these: H37Rv ATCC 27294, 168 h. The procedure, abridged: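 M. tuberculosis H37Rv ATCC 27294 culture diluted into fresh medium in 96-well microtitre plates. Compounds were taken from 2 mg/mL stocks in DMF, with DMF-only control tubes and rifampicin and isoniazid as references. Plates were incubated 37 °C for 7 days, then 0.01% aqueous resazurin was added and read after 1 h at 37 °C. MIC is the lowest concentration preventing the blue-to-pink change.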

Test [6] concerns Mycolicibacterium smegmatis. The test can be described thus: Antimicrobial activity against Mycobacterium smegmatis ATCC 19420 after 7 days by resazurin assay. The settings on record: ATCC 19420, 168 h. The procedure, abridged: (§1)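 Resazurin microplate assay. Culture added to fresh medium in 96-well plates. Compound stocks 2 mg/mL in DMF. DMF-only controls, with rifampicin and isoniazid as references. Incubated 7 days at 37 °C, then 0.01% resazurin in water added. Blue-to-pink change read after 1 h at 37 °C. MIC taken as the lowest concentration preventing the colour change.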

Test [7] relates to Streptococcus pyogenes. The test can be described thus: Antimicrobial activity against Streptococcus pyogenes clinical isolate after 18 to 48 hrs by serial dilution method.
Test [8] relates to Staphylococcus aureus. The test is described as follows: Antimicrobial activity against Staphylococcus aureus ATCC 25923 after 18 to 48 hrs by serial dilution method.
Test [9] deals with Mycolicibacterium fortuitum. The test can be described thus: Antimicrobial activity against Mycobacterium fortuitum ATCC 19542 after 7 days by resazurin assay. The settings on record: ATCC 19542, 168 h. The procedure, abridged: as §1

On to `COc1ccc2nc(C)cc(N3CC(CNC(=O)c4ccccc4)OC3=O)c2c1` (stereo unspecified), for which the MIC – broadly, the lowest concentration found to suppress growth – in [1] is more than 12.5 mg/L; in test [2], more than 12.5 mg/L; in [4], 6.25 mg/L (≈ 16 µM); in test [5], 100 mg/L (≈ 255 µM); in [6], 100 mg/L (≈ 255 µM); in [7], 3.12 mg/L (≈ 7.98 µM). Besides, the MIC in test [8] came out at 3.12 mg/L (≈ 7.98 µM); in [9], 100 mg/L (≈ 255 µM). Besides, the “growth inhibition (GI)” value in [3] worked out at 0%.

On to `CCc1ccc(C(=O)NCC2CN(c3cc(C)nc4ccc(OC)cc34)C(=O)O2)cc1` (stereo unspecified), for which the MIC is more than 12.5 mg/L in test [1]; 3.12 mg/L (≈ 7.45 µM) in test [2]; 1.6 mg/L (≈ 3.81 µM) in [4]; 100 mg/L (≈ 238 µM) in test [5]; 100 mg/L (≈ 238 µM) in test [6]; 6.25 mg/L (≈ 14.9 µM) in test [7]. Moreover, the MIC stood at 1.6 mg/L (≈ 3.81 µM) in [8] and 100 mg/L (≈ 238 µM) in test [9]. The “growth inhibition (GI)” value in test [3] turned out to be 0%.

As to `COc1ccc2nc(C)cc(N3CC(CNC(=O)c4ccc(C)cc4)OC3=O)c2c1` (stereo unspecified), the MIC in [1] was 3.12 mg/L (≈ 7.71 µM); in test [2], 3.12 mg/L (≈ 7.71 µM); in test [4], 3.12 mg/L (≈ 7.71 µM); in test [5] it was 100 mg/L (≈ 247 µM); in [6], 100 mg/L (≈ 247 µM); in test [7] it was 1.6 mg/L (≈ 3.95 µM). Further, the MIC was found to be 3.12 mg/L (≈ 7.71 µM) in test [8] and 100 mg/L (≈ 247 µM) in test [9]. In [3], the “growth inhibition (GI)” value worked out at 0%.

Take `COc1ccc(C(=O)NCC2CN(c3cc(C)nc4ccc(OC)cc34)C(=O)O2)cc1` (stereo unspecified): the MIC came out at 0.2 mg/L (≈ 0.475 µM) in test [1]; 0.2 mg/L (≈ 0.475 µM) in test [2]; 0.1 mg/L (≈ 0.237 µM) in [4]; 5 mg/L (≈ 11.9 µM) in test [5]; 5 mg/L (≈ 11.9 µM) in test [6]; 0.4 mg/L (≈ 0.949 µM) in test [7]. For the same compound, the values for the MIC in test [8] and in test [9] were 0.8 mg/L (≈ 1.9 µM) and 10 mg/L (≈ 23.7 µM), respectively. For the same compound, the “growth inhibition (GI)” value in test [3] was determined as 85%.

As for `COc1ccc2nc(C)cc(N3CC(CNC(=O)c4ccc(C(F)(F)F)cc4)OC3=O)c2c1` (stereo unspecified), the MIC in test [1] is 0.4 mg/L (≈ 0.871 µM); in [2] it was 0.4 mg/L (≈ 0.871 µM); in [4], 0.8 mg/L (≈ 1.74 µM); in test [5], 0.625 mg/L (≈ 1.36 µM); in test [6], 10 mg/L (≈ 21.8 µM); in test [7], 0.4 mg/L (≈ 0.871 µM). Besides, the MIC in test [8] worked out at 0.8 mg/L (≈ 1.74 µM); in test [9], 2.5 mg/L (≈ 5.44 µM). Also, in [3], the “growth inhibition (GI)” value is listed as 90%.

Regarding `COc1ccc(C(=O)NCC2CN(c3cc(C)nc4ccc(OC)cc34)C(=O)O2)c(C)c1` (stereo unspecified), the MIC worked out at 3.12 mg/L (≈ 7.18 µM) in test [1]; 1.6 mg/L (≈ 3.67 µM) in [2]; 0.8 mg/L (≈ 1.84 µM) in test [4]; 1 mg/L (≈ 2.3 µM) in test [5]; 100 mg/L (≈ 230 µM) in test [6]; 1.6 mg/L (≈ 3.67 µM) in test [7]. Also, the MIC in [8] came to 0.8 mg/L (≈ 1.84 µM); in test [9] it was 100 mg/L (≈ 230 µM). The “growth inhibition (GI)” value in test [3] came to 85%.

Turning to `COc1ccc2nc(C)cc(N3CC(CNC(=O)c4ccc(Cl)cc4)OC3=O)c2c1` (stereo unspecified), the MIC in [1] came out at 6.25 mg/L (≈ 14.7 µM); in test [2], 3.12 mg/L (≈ 7.34 µM); in [4] it was 6.25 mg/L (≈ 14.7 µM); in test [5], 100 mg/L (≈ 235 µM); in [6], 100 mg/L (≈ 235 µM); in test [7], 3.12 mg/L (≈ 7.34 µM). In addition, the MIC in [8] was 1.6 mg/L (≈ 3.76 µM); in [9], 100 mg/L (≈ 235 µM). Besides, in [3], the “growth inhibition (GI)” value is on record as 85%.

Turning to `COc1ccc2nc(C)cc(NC(=O)CN3CC(CN(C)C)OC3=O)c2c1` (stereo unspecified), the MIC in test [1] amounted to 0.2 mg/L (≈ 0.537 µM); in [2] it was 0.2 mg/L (≈ 0.537 µM); in [4], 0.4 mg/L (≈ 1.07 µM); in test [5] it was 0.625 mg/L (≈ 1.68 µM); in test [6], 2.5 mg/L (≈ 6.71 µM); in [7], 0.8 mg/L (≈ 2.15 µM). The MIC in test [8] was found to be 0.8 mg/L (≈ 2.15 µM); in test [9], 10 mg/L (≈ 26.9 µM). The “growth inhibition (GI)” value in test [3] is on record as 95%.

As for `COc1ccc2nc(C)cc(NC(=O)CN3CC(CN4CCN(C)CC4)OC3=O)c2c1` (stereo unspecified), the MIC amounted to 1.6 mg/L (≈ 3.74 µM) in test [1]; 0.4 mg/L (≈ 0.936 µM) in test [2]; 0.1 mg/L (≈ 0.234 µM) in [4]; 1 mg/L (≈ 2.34 µM) in [5]; 10 mg/L (≈ 23.4 µM) in [6]; 0.4 mg/L (≈ 0.936 µM) in test [7]. Also, the MIC is 0.8 mg/L (≈ 1.87 µM) in test [8] and 10 mg/L (≈ 23.4 µM) in test [9]. Moreover, the “growth inhibition (GI)” value in test [3] came to 90%.
